Results on 20 compounds are retold here after ChEMBL document CHEMBL2021811, “The discovery of potent and selective pyridopyrimidin-7-one based inhibitors of B-RafV600E kinase” (Bioorg Med Chem Lett, 2012).

Molecules are shown by their SMILES. Calls of active or inactive are those of the source. The rule behind the calls is not given here.

Data set [1] concerns the target T1, Serine/threonine-protein kinase B-raf (Homo sapiens, UniProt P15056, V600E). The experiment in a line: Inhibition of full-length B-Raf V600E mutant in human MALME-3M cells assessed as reduction in basal ERK1/2 phosphorylation incubated for 1 hr. The format is cell-based.
For data set [2], the target named is T1, Serine/threonine-protein kinase B-raf. In words: Inhibition of full-length B-Raf V600E mutant assessed as reduction in incorporation of radiolabeled phosphate from [gamma-33P]ATP into FSBA-modified wild-type MEK.
Data set [3] addresses LIM domain kinase 1 (Homo sapiens) (UniProt P53667). In words: Inhibition of human LIMK1 at 1 uM in presence of ATP at level equals to ~ Km of ATP.
In data set [4] the target is Serine/threonine-protein kinase B-raf (Homo sapiens) (UniProt P15056). The experiment in a line: Inhibition of human B-raf at 1 uM in presence of ATP at level equals to ~ Km of ATP.
The target of data set [5] is RAF proto-oncogene serine/threonine-protein kinase (Homo sapiens) (UniProt P04049). In words: Inhibition of human C-raf at 1 uM in presence of ATP at level equals to ~ Km of ATP.
Data set [6] is described as follows: Clearance in mouse at 2.5 mg/kg, iv. The format is ADME, organism-based. Also noted: dose 2.5 mg/kg, route intravenous. The following applies: in vivo. In short, it runs like this:
(§1)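 Mouse intravenous pharmacokinetics at 2.5 mg/kg. Observed clearance is reported in ml/min/kg and volume of distribution in l/kg.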

Data set [7] can be described thus: Volume of distribution in mouse at 2.5 mg/kg, iv. The format is ADME, organism-based. Details: dose 2.5 mg/kg, route intravenous. The following applies: in vivo. The procedure, abridged:
as §1

Data set [8] can be described thus: Permeability across human Caco2 cells. Format: ADME, cell-based. The following applies: Caco-2, read-out: permeability. The procedure, abridged: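 Caco-2 monolayer permeability is reported as a class: low <2 × 10^-6 cm/s, medium 2–8 × 10^-6 cm/s, high >8 × 10^-6 cm/s.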
(In general: Caco-2 monolayers are a common model of the intestinal barrier.)

Data set [9] is described as follows: AUC in mouse at 30 mg/kg, po. The format is ADME, organism-based. Also noted: dose 30 mg/kg, route oral. The following applies: plasma.
Data set [10] in a line: Oral bioavailability in mouse at 30 mg/kg. The following applies: in vivo. Format: ADME, organism-based.
Data set [11] can be described thus: Antitumor activity against B-Raf V600E mutant expressing human LOX cells xenografted in mouse assessed as tumor growth inhibition at 30 mg/kg, QD from day 1 to day 4 measured on day 5. Format: functional. The following applies: read-out: TGI. The procedure, abridged: (§2)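 Nude mice bearing established LOX (B-Raf V600E) xenografts were dosed at 30 mg/kg once daily on days 1–4, with vehicle controls at 10 ml/kg. Tumor volume was measured on days 1, 3, 5, 8 and 11.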
In general terms: A xenograft is tissue or cells of one species grown in another, often human tumour cells in immunodeficient mice.

Data set [12] in a line: Antitumor activity against B-Raf V600E mutant expressing human LOX cells xenografted in mouse assessed as tumor growth inhibition at 30 mg/kg, QD from day 1 to day 4 measured on day 8. The format is functional. The following applies: read-out: TGI. In short, it runs like this: as §2
Data set [13] is described as follows: Antitumor activity against B-Raf V600E mutant expressing human LOX cells xenografted in mouse assessed as tumor growth inhibition at 30 mg/kg, QD from day 1 to day 4 measured on day 11. The format is functional. The following applies: read-out: TGI. The procedure, abridged:
as §2

Data set [14] has as its target Proto-oncogene tyrosine-protein kinase Src (Homo sapiens) (UniProt P12931). In words: Inhibition of SRC at 1 uM.
Data set [15] has as its target Tyrosine-protein kinase Lck (Homo sapiens) (UniProt P06239). In words: Inhibition of LCK at 1 uM.
The target in data set [16] is Vascular endothelial growth factor receptor 2 (Homo sapiens) (UniProt P35968). The experiment in a line: Inhibition of KDR at 1 uM.
Data set [17] concerns the target Tyrosine-protein kinase Fgr (Homo sapiens) (UniProt P09769). The experiment in a line: Inhibition of FGR at 1 uM.
For data set [18], the target named is Tyrosine-protein kinase ABL1 (Homo sapiens) (UniProt P00519). In words: Inhibition of ABL at 1 uM.
Chain of Tyrosine-protein kinase ABL1 (Homo sapiens) (P00519 whole entry): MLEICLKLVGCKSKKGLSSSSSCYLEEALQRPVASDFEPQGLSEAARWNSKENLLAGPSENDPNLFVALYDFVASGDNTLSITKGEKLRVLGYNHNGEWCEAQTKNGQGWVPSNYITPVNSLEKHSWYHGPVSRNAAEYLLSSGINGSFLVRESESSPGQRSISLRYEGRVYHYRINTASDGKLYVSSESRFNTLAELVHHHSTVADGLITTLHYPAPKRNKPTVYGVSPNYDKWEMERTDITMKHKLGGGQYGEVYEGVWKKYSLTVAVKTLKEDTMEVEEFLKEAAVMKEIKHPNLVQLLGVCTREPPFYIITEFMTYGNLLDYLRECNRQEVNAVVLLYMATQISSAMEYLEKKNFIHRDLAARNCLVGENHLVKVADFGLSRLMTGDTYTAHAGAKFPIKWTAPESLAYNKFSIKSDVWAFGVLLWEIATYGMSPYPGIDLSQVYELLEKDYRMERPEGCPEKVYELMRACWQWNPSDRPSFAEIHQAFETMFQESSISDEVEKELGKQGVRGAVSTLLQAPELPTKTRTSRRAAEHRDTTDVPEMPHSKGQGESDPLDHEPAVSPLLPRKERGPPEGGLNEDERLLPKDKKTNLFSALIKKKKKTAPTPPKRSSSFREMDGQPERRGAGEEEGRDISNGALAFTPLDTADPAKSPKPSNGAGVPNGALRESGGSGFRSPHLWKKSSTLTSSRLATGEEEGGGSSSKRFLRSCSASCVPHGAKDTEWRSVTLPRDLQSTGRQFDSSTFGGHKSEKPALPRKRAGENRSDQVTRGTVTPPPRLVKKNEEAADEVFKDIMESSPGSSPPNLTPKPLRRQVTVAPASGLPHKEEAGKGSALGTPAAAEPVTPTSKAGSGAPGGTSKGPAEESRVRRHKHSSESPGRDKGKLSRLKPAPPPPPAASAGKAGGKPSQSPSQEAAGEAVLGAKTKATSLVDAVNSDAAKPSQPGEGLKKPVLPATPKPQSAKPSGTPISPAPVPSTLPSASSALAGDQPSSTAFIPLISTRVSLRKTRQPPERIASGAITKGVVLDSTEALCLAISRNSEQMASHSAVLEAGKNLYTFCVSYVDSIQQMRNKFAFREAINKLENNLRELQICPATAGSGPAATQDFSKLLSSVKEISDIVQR

Chain of Proto-oncogene tyrosine-protein kinase Src (Homo sapiens) (P12931 2-536 limits assumed): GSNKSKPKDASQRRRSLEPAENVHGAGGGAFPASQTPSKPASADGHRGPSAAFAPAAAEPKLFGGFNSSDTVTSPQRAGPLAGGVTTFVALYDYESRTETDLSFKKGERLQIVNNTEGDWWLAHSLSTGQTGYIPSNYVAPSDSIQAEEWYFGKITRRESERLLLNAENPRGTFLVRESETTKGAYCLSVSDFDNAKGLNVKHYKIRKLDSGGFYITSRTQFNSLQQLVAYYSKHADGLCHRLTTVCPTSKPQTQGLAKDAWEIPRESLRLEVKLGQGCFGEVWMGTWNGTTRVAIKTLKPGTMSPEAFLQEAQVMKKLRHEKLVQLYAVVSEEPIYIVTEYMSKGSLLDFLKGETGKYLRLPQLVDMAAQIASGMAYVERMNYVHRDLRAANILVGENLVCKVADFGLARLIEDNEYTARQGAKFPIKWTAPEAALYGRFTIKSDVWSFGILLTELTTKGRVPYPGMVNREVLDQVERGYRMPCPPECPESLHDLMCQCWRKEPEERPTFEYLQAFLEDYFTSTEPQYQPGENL
T1 sequence (P15056 2-766 V600E limits assumed): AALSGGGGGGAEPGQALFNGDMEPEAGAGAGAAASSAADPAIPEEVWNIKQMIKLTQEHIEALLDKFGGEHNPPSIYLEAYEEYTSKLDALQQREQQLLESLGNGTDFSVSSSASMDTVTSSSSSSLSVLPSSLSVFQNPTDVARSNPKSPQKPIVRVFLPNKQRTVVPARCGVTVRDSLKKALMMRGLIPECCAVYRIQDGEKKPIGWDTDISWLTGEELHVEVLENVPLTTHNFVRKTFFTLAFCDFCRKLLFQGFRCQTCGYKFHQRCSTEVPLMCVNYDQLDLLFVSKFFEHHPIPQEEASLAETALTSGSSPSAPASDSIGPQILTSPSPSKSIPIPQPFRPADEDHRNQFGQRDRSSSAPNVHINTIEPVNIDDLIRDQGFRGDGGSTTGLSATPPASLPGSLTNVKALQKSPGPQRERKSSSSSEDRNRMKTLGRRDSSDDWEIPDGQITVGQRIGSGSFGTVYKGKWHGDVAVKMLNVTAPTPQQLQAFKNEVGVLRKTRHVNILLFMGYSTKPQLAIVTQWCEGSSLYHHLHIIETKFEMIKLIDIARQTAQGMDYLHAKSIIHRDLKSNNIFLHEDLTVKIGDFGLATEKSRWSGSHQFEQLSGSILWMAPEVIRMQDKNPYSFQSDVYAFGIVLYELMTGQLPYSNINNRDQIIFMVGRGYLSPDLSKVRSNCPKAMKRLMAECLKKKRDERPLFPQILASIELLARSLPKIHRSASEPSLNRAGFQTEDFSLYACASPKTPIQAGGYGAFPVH
Chain of Tyrosine-protein kinase Lck (Homo sapiens) (P06239 2-509 limits assumed): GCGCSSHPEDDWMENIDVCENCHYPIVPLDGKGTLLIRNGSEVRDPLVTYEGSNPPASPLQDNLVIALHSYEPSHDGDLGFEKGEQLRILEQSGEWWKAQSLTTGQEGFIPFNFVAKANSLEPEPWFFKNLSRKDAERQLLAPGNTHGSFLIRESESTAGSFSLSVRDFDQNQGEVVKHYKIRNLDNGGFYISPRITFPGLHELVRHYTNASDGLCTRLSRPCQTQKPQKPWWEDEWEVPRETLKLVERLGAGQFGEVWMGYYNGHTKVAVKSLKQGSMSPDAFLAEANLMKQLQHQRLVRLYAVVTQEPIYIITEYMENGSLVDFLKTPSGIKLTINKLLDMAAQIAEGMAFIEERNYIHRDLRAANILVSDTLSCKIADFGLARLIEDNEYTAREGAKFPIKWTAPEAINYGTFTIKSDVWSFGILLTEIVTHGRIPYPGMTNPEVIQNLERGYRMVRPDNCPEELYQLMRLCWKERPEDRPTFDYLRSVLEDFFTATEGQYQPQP
Chain of Vascular endothelial growth factor receptor 2 (Homo sapiens) (P35968 whole entry): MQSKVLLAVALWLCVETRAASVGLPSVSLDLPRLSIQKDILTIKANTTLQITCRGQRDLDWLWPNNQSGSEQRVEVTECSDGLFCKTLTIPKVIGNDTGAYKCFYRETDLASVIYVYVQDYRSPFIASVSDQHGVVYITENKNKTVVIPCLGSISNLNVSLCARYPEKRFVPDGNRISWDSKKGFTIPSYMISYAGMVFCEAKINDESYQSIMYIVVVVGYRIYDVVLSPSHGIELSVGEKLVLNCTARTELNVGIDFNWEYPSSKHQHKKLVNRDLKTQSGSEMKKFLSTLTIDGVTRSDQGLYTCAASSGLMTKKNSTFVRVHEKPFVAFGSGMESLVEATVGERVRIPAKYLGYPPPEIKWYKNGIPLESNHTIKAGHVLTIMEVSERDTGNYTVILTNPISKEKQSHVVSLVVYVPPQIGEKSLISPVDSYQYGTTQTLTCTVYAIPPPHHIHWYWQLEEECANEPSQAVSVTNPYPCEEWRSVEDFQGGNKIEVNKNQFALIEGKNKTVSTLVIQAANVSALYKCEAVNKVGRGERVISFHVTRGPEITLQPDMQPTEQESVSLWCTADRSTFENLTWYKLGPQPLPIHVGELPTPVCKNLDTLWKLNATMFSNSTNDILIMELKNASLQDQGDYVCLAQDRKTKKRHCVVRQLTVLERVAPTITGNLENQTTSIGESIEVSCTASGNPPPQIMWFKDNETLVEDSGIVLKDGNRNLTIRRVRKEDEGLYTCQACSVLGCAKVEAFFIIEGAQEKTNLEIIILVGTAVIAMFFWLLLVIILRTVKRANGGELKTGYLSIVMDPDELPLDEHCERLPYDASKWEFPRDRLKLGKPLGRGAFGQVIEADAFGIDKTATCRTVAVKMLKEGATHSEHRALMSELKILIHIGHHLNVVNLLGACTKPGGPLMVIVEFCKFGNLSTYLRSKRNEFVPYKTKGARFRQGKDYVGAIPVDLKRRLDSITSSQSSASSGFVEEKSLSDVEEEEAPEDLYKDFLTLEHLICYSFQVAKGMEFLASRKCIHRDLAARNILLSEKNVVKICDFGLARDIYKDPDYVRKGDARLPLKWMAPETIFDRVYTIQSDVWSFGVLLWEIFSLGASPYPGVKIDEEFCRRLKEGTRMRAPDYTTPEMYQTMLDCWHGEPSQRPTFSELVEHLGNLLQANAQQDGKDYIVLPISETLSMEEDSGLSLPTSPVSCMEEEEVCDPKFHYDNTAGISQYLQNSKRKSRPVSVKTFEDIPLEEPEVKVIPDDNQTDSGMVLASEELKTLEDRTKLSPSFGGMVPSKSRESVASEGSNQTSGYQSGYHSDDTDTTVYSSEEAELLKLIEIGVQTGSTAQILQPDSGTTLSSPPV
Chain of Tyrosine-protein kinase Fgr (Homo sapiens) (P09769 2-529 limits assumed): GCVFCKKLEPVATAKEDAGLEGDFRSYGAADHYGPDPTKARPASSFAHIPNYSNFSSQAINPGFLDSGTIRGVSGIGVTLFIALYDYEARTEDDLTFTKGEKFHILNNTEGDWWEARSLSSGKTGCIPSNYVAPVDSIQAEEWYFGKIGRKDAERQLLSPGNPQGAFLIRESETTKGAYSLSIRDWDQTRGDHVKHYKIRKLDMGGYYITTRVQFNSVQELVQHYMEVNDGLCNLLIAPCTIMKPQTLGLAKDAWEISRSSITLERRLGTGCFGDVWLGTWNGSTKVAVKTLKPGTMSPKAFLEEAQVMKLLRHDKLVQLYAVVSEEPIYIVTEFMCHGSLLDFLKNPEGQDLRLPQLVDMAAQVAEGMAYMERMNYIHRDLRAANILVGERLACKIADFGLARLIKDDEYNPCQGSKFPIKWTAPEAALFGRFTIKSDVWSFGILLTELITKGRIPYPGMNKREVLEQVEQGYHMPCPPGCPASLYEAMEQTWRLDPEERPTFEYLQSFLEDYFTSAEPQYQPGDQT

In the case of `CCCS(=O)(=O)Nc1ccc(F)c(-c2cc3cnccc3n(CCc3ccccc3)c2=O)c1F`, the IC50 (as a rule, the concentration needed to halve the response being measured) in data set [1] turned out to be 1160 nM; in [2], 13 nM.
`CCCS(=O)(=O)Nc1ccc(F)c(-c2ccc3nc(N)ncc3c2)c1`: the IC50 in data set [2] was more than 10000 nM.
Take `CCCS(=O)(=O)Nc1ccc(C)c(-c2ccc3nc(N)ncc3c2)c1`: the values for the IC50 in data set [1] and in data set [2] were more than 10000 nM and 128 nM, respectively.
As to `CCCS(=O)(=O)Nc1ccc(F)c(-c2cc3cnc(NCC4CC4)nc3n(C)c2=O)c1F`, the inhibition (commonly the change of the read-out against control, counted positive when it falls) in data set [3] is more than 80%. For the same compound, the inhibition entry in [4] and in [5] was “Active” in each case. Besides, in [6], the clearance (as a rule, the rate of elimination divided by the concentration) stood at 3 mL/min/kg. In addition, the Vd (as a rule, a proportionality between amount in the body and measured concentration, not a real space) in data set [7] was 0.46 L/kg. Also, the Papp in data set [8] is more than 8 ×10⁻⁶ cm/s. In data set [9], the AUC (commonly concentration integrated over time) is 133 µM·h. In addition, the bioavailability (usually dose-corrected exposure relative to a reference, in per cent) in [10] stood at 33%. Further, the inhibition in vivo at 30 mg/kg in data set [11] came out at 74%; in [12], 96%; in data set [13], 97%. In addition, the half-maximal inhibitory concentration (IC50) in data set [1] stood at 27 nM; in data set [2], 3 nM.
Take `CCCS(=O)(=O)Nc1ccc(F)c(-c2ccc3nc(N)ncc3c2)c1F`: the figures for the IC50 in data set [1] and in [2] were 682 nM and 140 nM, respectively.
For `CCCS(=O)(=O)Nc1ccc(F)c(-c2cc3cncc(Br)c3cn2)c1F`, in that order: 469 nM and 72 nM.
For the compound `CCCS(=O)(=O)Nc1ccc(F)c(-c2cc3cnc(N)nc3n(C)c2=O)c1F`, the values for the IC50 in data set [1] and in [2] were 93 nM and 10 nM, respectively.
For `CCCS(=O)(=O)Nc1ccc(F)c(-c2cc3cnccc3cn2)c1F`, in that order: 703 nM and 241 nM.
The matching figures for `CCCS(=O)(=O)Nc1ccc(F)c(-c2cc3cnc(NC)nc3n(C)c2=O)c1F`: 45 nM and 9 nM.
As to `CCCS(=O)(=O)Nc1ccc(F)c(-c2cc3cnc(Nc4cccnc4)nc3n(C)c2=O)c1F`, the inhibition in data set [14], in data set [15], in [16], in data set [17] and in [18] was more than 90% throughout. Besides, the IC50 in [1] turned out to be 3 nM; in data set [2], 0.5 nM.
For the compound `CCCS(=O)(=O)Nc1ccc(F)c(-c2cc3cnc(NCCCO)nc3n(C)c2=O)c1F`, the Vd in data set [7] came out at 20 L/kg. Further, the Papp in [8] was more than 8 ×10⁻⁶ cm/s. The compound also showed an AUC in data set [9] of 20 µM·h. Besides, the 50% inhibitory concentration (IC50) in data set [1] is 41 nM.
For `CCCS(=O)(=O)Nc1ccc(F)c(-c2cc3cnc(Nc4cnn(C)c4)nc3n(C)c2=O)c1F`, the inhibition in data set [14], in data set [15], in [16], in [17] and in data set [18] was more than 90% throughout. Also, the IC50 came out at 1 nM in [1] and 0.4 nM in data set [2].
For the compound `CCCS(=O)(=O)Nc1ccc(F)c(-c2cc3cnc(Nc4ccccc4)nc3n(C)c2=O)c1F`, the inhibition in data set [14], in data set [15], in data set [16], in [17] and in data set [18] was more than 90% in each case. The values for the IC50 in data set [1] and in data set [2] were 5 nM and 0.5 nM, respectively.
For `CCCS(=O)(=O)Nc1ccc(F)c(-c2cc3cnccc3c(=O)n2C)c1F`, the IC50 was determined as 445 nM in data set [1] and 71 nM in data set [2].
Consider `CCCS(=O)(=O)Nc1ccc(F)c(-c2cc3ccncc3[nH]2)c1F`, for which the IC50 in data set [2] is more than 10000 nM.
As to `CCCS(=O)(=O)Nc1ccc(F)c(-c2cc3cnc(NCCO)nc3n(C)c2=O)c1F`, the clearance in data set [6] was found to be 74 mL/min/kg. The Vd in data set [7] amounted to 1 L/kg. For the same compound, the Papp in data set [8] is more than 8 ×10⁻⁶ cm/s. In addition, the AUC in data set [9] stood at 1 µM·h. The same compound gave a bioavailability in data set [10] of 18%. The IC50 in [1] was 31 nM; in data set [2], 6 nM.
As to `CCCS(=O)(=O)Nc1ccc(F)c(-c2ccc3ccncc3c2)c1F`, the half-maximal inhibitory concentration (IC50) in data set [2] was found to be 340 nM.
On the same count and under the same terms, with `CCCS(=O)(=O)Nc1ccc(F)c(-c2ccc3ccncc3n2)c1F` the figure was 3610 nM.
Take `CCCS(=O)(=O)Nc1ccc(F)c(-c2cc3cnc(NC4CCOCC4)nc3n(C)c2=O)c1F`: the IC50 stood at 73 nM in [1] and 15 nM in data set [2].
Regarding `CCCS(=O)(=O)Nc1ccc(F)c(-c2ccc3cc(N)ncc3c2)c1F`, in [2], the IC50 was 549 nM.
